Data published in ChEMBL document CHEMBL4177769, “Highly Selective and Potent Ectonucleotide Pyrophosphatase-1 (NPP1) Inhibitors Based on Uridine 5'-Pα,α-Dithiophosphate Analogues” (J Med Chem, 2018).

Key:
[1] = Drug level treated with UTP 5'-O-Palpha,alpha-dithiophosphate at 2 mM at pH 11.7 at room temperature after 25 days by 31P NMR method; format: physicochemical; details: pH 11.7, 600 h, 2000 µM
[2] = Drug level treated with UTP 5'-O-Palpha,alpha-dithiophosphate at 2 mM at pH 1.7 at room temperature after 23 days by 31P NMR method; format: physicochemical; details: pH 1.7, 552 h, 2000 µM
[3] = molecular target: T1, Ectonucleoside triphosphate diphosphohydrolase 2 (Homo sapiens) (UniProt Q9Y5L3); test: Activation of human NTPDase2 using ATP as substrate preincubated for 3 mins followed by substrate addition measured after 10 mins by malachite green reagent-based assay relative to control
T1 sequence (whole entry): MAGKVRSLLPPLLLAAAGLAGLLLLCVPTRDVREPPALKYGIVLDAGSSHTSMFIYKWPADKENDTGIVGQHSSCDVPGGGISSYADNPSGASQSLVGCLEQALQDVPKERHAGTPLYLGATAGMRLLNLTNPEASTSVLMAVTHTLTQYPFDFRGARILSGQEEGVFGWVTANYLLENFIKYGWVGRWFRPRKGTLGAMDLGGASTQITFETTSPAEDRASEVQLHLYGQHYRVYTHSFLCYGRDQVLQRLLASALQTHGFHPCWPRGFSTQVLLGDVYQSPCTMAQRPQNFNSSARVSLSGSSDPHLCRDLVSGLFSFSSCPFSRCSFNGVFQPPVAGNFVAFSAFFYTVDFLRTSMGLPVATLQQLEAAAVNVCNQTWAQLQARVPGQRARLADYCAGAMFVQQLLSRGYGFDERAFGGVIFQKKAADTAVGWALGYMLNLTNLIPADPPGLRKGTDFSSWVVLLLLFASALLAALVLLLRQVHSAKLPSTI
Procedure, shortened: (§1)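 Compound at 100 μM, 3 min preincubation, 100 μM ATP, 10 min. Stopped with malachite green; Pi read at 630 nm. Blank with enzyme added after stop subtracted. Activity with ATP alone taken as 100%.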

[4] = molecular target: T2, Ectonucleoside triphosphate diphosphohydrolase 3 (Homo sapiens) (UniProt O75355); test: Activation of human NTPDase3 using ATP as substrate preincubated for 3 mins followed by substrate addition measured after 10 mins by malachite green reagent-based assay relative to control; procedure, shortened: as §1
T2 sequence (whole entry): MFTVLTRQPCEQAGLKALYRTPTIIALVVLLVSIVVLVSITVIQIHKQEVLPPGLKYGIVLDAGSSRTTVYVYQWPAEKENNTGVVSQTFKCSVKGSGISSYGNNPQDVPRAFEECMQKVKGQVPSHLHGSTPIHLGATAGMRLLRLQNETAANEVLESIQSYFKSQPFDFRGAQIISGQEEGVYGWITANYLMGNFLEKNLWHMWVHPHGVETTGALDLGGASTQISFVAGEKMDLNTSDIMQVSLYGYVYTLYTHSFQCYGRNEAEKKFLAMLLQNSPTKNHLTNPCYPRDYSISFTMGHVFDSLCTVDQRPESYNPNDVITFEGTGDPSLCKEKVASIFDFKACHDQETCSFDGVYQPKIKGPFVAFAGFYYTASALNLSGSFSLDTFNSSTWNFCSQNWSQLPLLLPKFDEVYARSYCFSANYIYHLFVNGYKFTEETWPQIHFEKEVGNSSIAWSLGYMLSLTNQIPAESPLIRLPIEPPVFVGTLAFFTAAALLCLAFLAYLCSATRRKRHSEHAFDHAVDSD

[5] = molecular target: T3, Ectonucleoside triphosphate diphosphohydrolase 8 (Homo sapiens) (UniProt Q5MY95); test: Activation of human NTPDase8 using ATP as substrate preincubated for 3 mins followed by substrate addition measured after 10 mins by malachite green reagent-based assay relative to control; procedure, shortened: as §1
T3 sequence (whole entry): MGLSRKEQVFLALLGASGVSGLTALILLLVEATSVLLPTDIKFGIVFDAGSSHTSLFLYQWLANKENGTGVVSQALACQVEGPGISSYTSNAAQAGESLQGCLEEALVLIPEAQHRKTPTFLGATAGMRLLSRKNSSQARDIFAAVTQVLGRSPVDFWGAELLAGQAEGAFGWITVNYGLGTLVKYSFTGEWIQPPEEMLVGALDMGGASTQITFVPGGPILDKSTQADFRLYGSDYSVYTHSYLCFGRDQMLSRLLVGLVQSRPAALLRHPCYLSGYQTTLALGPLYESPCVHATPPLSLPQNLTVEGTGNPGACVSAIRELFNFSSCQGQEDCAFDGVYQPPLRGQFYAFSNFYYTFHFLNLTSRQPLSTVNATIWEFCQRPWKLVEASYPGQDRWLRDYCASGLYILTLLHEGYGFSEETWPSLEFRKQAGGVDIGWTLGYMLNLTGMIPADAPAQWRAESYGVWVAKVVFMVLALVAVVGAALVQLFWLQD

[6] = molecular target: T4, Ectonucleoside triphosphate diphosphohydrolase 1 (Homo sapiens) (UniProt P49961); test: Activation of human NTPDase1 using ATP as substrate preincubated for 3 mins followed by substrate addition measured after 10 mins by malachite green reagent-based assay relative to control; procedure, shortened: as §1
T4 sequence (whole entry): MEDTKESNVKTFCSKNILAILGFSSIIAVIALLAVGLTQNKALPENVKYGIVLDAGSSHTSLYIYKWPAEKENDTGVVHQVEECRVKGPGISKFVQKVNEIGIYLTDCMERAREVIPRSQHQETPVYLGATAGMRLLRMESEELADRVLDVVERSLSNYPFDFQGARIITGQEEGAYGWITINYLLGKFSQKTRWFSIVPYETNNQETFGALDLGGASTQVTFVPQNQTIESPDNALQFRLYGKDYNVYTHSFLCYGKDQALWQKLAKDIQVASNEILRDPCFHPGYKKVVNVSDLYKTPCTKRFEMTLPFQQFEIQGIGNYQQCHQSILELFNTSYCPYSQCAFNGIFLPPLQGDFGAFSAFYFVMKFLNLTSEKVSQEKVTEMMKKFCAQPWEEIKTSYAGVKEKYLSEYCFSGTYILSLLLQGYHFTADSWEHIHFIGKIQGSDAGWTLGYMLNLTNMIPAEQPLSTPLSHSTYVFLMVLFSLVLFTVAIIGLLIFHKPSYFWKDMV

| SMILES | Drug metabolism [1] | Drug metabolism [2] | Activity [3] | Activity [4] | Activity [5] | Activity [6] |
| --- | --- | --- | --- | --- | --- | --- |
| O=c1ccn([C@@H]2O[C@H](COP(=S)(S)OP(=O)(O)O)[C@@H](O)[C@H]2O)c(=O)[nH]1 (stereo partly specified) | Metabolite_Detected | Metabolite_Detected |  |  |  |  |
| O=c1ccn([C@@H]2O[C@H](COP(=S)(S)OP(=O)(O)OP(=O)(O)O)[C@@H](O)[C@H]2O)c(=O)[nH]1 (stereo partly specified) |  |  | 7 to 27% | 7 to 27% | 7 to 27% | 7 to 27% |
